Where a SMILES comes first, the peptide text is derived from it. Bridges are numbered along the chain shown (N, C = ends). [ ]: non-standard residue; d: D form. dPen = CC(C)(S)[C@@H](N)C(=O)O
Key:
Mu-type opioid receptor [1] = target: Mu-type opioid receptor (Cavia porcellus, UniProt P97266); experiment: Inhibitory concentration against electrically evoked contractions of guinea pig ileum longitudinal muscle-myenteric plexus; type: functional, tissue-based
Method in brief: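 Longitudinal muscle-myenteric plexus strips from male Hartley guinea pigs (250–500 g) in oxygenated Krebs bicarbonate at 37 °C, 1-g tension. Transmural stimulation at 0.1 Hz, 0.4-ms pulses, supramaximal voltage. Cumulative agonist doses with 3 min contact each. Inhibition is relative to contraction height over the preceding 1 min.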

Mu-type opioid receptor [2] = target: Mu-type opioid receptor (Rattus norvegicus, UniProt P33535); experiment: Binding affinity towards mu opioid receptor was determined in rat brain using [3H]CTOP as radioligand; type: tissue-based
Sequence of Mu-type opioid receptor (Rattus norvegicus, UniProt P33535) (P33535 whole entry): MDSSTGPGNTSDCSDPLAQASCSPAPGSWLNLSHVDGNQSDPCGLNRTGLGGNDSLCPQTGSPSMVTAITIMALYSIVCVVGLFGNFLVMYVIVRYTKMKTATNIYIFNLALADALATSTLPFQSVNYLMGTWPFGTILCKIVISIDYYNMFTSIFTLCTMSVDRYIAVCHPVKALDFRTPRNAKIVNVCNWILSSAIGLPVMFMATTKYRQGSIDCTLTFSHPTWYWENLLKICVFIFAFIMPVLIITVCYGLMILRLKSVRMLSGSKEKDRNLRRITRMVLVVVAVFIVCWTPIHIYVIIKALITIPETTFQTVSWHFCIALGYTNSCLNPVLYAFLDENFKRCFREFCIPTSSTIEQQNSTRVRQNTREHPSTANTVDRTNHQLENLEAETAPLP
Method in brief: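 Rat brain membranes washed in 50 mM Tris-HCl pH 7.4, preincubated 30 min at 25 °C. Competition against 0.5 nM [3H]CTOP, 10 analog concentrations over an 800-fold range, in peptidase-inhibitor buffer with BSA. Incubation 3 h at 25 °C. Nonspecific binding defined by 10 μM naltrexone. Bound ligand filtered and counted; IC50 by nonlinear least-squares regression, at least three runs in duplicate.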

[3] = target: Delta-type opioid receptor (Mus musculus, UniProt P32300); experiment: Inhibitory concentration against delta opioid receptor of electrically induced smooth muscle contraction of mouse vas deferens; type: functional
Sequence of Delta-type opioid receptor (Mus musculus, UniProt P32300) (P32300 whole entry): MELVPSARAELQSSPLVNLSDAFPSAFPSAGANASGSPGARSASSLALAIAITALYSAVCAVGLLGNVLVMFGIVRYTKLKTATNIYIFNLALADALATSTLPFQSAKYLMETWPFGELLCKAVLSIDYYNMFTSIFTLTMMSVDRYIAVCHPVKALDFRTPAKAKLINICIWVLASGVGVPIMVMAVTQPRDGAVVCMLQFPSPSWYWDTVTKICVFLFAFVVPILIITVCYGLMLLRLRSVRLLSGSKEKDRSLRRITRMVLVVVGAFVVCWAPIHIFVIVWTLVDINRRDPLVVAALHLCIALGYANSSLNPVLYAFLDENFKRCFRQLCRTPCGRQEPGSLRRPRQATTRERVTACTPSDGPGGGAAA

[4] = target: Delta-type opioid receptor (Rattus norvegicus, UniProt P33533); experiment: Binding affinity towards delta opioid receptor was determined in rat brain using [H]-[p-Cl-Phe4]-DPDPE as radioligand; type: tissue-based
Sequence of Delta-type opioid receptor (Rattus norvegicus, UniProt P33533) (P33533 whole entry): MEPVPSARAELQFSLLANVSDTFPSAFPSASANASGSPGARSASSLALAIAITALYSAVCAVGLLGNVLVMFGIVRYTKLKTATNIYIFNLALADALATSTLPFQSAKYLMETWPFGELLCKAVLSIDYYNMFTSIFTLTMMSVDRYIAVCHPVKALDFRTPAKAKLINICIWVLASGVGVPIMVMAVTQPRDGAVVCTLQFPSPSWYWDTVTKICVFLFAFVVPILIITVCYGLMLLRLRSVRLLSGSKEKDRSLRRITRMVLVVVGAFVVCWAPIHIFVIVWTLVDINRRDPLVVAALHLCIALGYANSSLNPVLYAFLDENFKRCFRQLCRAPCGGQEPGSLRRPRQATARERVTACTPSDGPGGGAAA
Method in brief: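 Rat brain membranes washed in 50 mM Tris-HCl pH 7.4, preincubated 30 min at 25 °C to strip endogenous peptides. Buffer contains BSA, bestatin, bacitracin, captopril and toluenesulfonyl fluoride. Incubation 3 h at 25 °C. Nonspecific binding with 10 μM naltrexone. Filtration, scintillation counting, nonlinear least-squares fit, n ≥ 6.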

[5] = Selectivity ratio (GPI/MVD) of the compound; type: functional
Method in brief: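 IC50 ratio GPI/MVD. GPI: guinea pig ileum strips, 1-g tension, 0.4-ms pulses. MVD: male ICR mouse vas deferens (25–40 g), Mg-free Krebs, 0.5-g tension, 2.0-ms pulses. Both tissues at 37 °C, 0.1 Hz, cumulative doses with 3 min contact. Hill-equation fit, ≥4 tissues each.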

[6] = tested on: Opioid receptors; mu & delta; experiment: Selectivity ratio (mu/delta) of the compound; type: protein assay

Sequence of Mu-type opioid receptor (Cavia porcellus, UniProt P97266) (P97266 whole entry): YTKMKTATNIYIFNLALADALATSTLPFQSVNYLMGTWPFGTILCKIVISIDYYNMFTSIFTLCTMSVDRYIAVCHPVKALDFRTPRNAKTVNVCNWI

SMILES	IC50 (Mu-type opioid receptor [1])	IC50 (Mu-type opioid receptor [2])	IC50 [3]	IC50 [4]	Selectivity [5]	Selectivity [6]
CC1(C)SSC[C@@H](C(=O)N[C@@H](Cc2ccccc2)C(=O)O)NC(=O)[C@H](Cc2ccc(Br)cc2)NC(=O)CNC(=O)[C@@H]1NC(=O)[C@@H](N)Cc1ccc(O)cc1	120 nM	530 nM	0.028 nM	1 nM	4300	530
CC(C)[C@H](NC(=O)[C@H](CC(=O)O)NC(=O)[C@H](Cc1ccccc1)NC(=O)[C@@H](C)NC(=O)[C@@H](N)Cc1ccc(O)cc1)C(=O)N[C@H](C(=O)NCC(N)=O)C(C)C [DELTORPHIN C]	> 1500 nM					
CC1(C)SSC[C@@H](C(=O)N[C@@H](Cc2ccccc2)C(=O)O)NC(=O)[C@H](Cc2ccc(I)cc2)NC(=O)CNC(=O)[C@@H]1NC(=O)[C@@H](N)Cc1ccc(O)cc1	640 nM	1600 nM	0.3 nM	1.2 nM	2100	1300
CC1(C)SSC[C@@H](C(=O)N[C@@H](Cc2ccccc2)C(=O)O)NC(=O)[C@H](Cc2ccc(F)cc2)NC(=O)CNC(=O)[C@@H]1NC(=O)[C@@H](N)Cc1ccc(O)cc1	32 nM	110 nM	0.028 nM	0.71 nM	1100	160
CC1(C)SSC[C@@H](C(=O)N[C@@H](Cc2ccccc2)C(=O)O)NC(=O)[C@H](Cc2ccc(Cl)cc2)NC(=O)CNC(=O)[C@@H]1NC(=O)[C@@H](N)Cc1ccc(O)cc1	36 nM	83 nM	0.076 nM	0.51 nM	470	160
CC1(C)SSC[C@@H](C(=O)N[C@@H](Cc2ccccc2)C(=O)O)NC(=O)[C@H](Cc2ccccc2)NC(=O)CNC(=O)[C@@H]1NC(=O)[C@@H](N)Cc1ccc(O)cc1 (H-Y[dPen]GFCF-OH; disulfide 2-5)	82.7 nM	280 nM	0.016 nM	1.4 nM	5100	200
